pIC50: −log10 of the molar value. In brackets after ≈: the same amount, converted by molar mass. Activity calls are given as the source filed them. No cut-off for these calls is given here.
Key:
[1] = target: T1, Calpain-1 catalytic subunit (Homo sapiens, UniProt P07384); assay: Inhibition of human erythrocyte mu calpain
T1 sequence (P07384 whole entry): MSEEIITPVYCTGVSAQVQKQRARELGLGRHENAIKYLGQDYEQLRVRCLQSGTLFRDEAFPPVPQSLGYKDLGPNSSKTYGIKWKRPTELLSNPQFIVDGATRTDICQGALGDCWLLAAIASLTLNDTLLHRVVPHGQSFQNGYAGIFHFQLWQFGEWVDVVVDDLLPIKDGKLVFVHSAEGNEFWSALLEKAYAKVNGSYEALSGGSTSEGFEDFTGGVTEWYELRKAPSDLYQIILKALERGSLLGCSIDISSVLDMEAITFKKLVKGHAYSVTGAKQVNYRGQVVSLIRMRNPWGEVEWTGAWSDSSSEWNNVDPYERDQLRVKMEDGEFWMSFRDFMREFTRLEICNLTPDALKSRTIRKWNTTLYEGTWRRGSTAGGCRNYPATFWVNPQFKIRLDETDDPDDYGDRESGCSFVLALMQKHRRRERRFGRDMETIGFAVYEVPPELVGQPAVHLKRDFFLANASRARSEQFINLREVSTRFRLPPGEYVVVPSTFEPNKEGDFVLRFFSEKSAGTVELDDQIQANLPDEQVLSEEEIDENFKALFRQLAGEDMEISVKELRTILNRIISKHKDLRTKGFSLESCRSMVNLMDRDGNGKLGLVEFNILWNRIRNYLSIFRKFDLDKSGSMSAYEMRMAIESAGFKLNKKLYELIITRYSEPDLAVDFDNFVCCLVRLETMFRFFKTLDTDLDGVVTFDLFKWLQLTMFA
In short: (§1)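 Casein substrate at 0.5 mg/mL in 50 mM Tris-HCl pH 7.4 with 20 mM dithiothreitol and 1.0 nmol enzyme. Inhibitors were added in DMSO. Reaction was started with 20 mM CaCl2; blank wells received 1 mM EDTA instead. Incubation ran 60 min at 30 °C. Percent inhibition came from OD differences. IC50 is the mean of two independent determinations.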

[2] = Metabolic stability in human hepatic S9 fraction after 0.5 hrs; format: ADME; conditions: liver S9 fraction, read-out: Stability
In short: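 Compound at 5 µM final (added in acetonitrile) was incubated with human hepatic S9 in 50 mM potassium phosphate pH 7.4. An NADPH-generating system was present (3 mM MgCl2, 1 mM NADP+, 5 mM glucose-6-phosphate, 1 U/mL G6PDH). Incubation ran 30 min at 37 °C and was quenched with acetonitrile. Residual parent was measured by LC-UV or LC-MS/MS, n = 1.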

[3] = Aqueous solubility at pH 7 at 25 degreeC; format: physicochemical
[4] = target: T2, Calpain-2 catalytic subunit (Sus scrofa, UniProt P43367); assay: Inhibition of porcein kidney m calpain; in short: as §1
T2 sequence (P43367 whole entry): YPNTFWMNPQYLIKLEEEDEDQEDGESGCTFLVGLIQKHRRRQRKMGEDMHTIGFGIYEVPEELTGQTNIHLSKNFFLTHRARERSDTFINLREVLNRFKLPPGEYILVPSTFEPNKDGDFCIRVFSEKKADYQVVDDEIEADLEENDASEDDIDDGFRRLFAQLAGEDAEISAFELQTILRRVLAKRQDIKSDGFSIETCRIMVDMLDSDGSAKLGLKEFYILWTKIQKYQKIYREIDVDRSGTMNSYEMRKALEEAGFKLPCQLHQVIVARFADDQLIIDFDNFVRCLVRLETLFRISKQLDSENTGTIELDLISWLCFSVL

[5] = Lipophilicity, log D of the compound; format: physicochemical; conditions: octanol/water
[6] = Tmax in Sprague-Dawley rat at 500 mg/kg, po; format: ADME, organism-based; parameters: dose 500 mg/kg, route oral; conditions: in vivo
In short: (§2)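 Male Sprague-Dawley rats (200-250 g), single dose. Oral dosing as a suspension in 0.5% carboxymethyl cellulose; iv dosing at 10 mg/mL in 60% poly(ethylene glycol)/40% water. Plasma was taken from abdominal aorta blood under isoflurane at 0.1 (iv only), 0.25, 0.5, 1, 2, 4 and 8 h, with n = 4 or 5 per time point. Samples underwent solid-phase extraction and LC-MS/MS (MRM). Values are mean ± SD.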

[7] = Terminal half life in Sprague-Dawley rat at 3 mg/kg, iv; format: ADME, organism-based; parameters: dose 3 mg/kg, route intravenous; conditions: in vivo; in short: as §2
Rattus norvegicus [8] = assay: Neuroprotective activity in Sprague-Dawley rat ischemia-reperfusion model measured as cell density in retinal ganglion cell layer at 500 mg/kg, po; format: functional, organism-based; parameters: dose 500 mg/kg
In short: (§3)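 Male Sprague-Dawley rats (150-250 g) received oral doses as a suspension in 0.5% CMC, 15 min before ischemia and again after reperfusion. Controls received vehicle. HE-stained nuclei in the ganglion cell layer 1-2 mm from the optic disk were counted over a 250 µm width at three sites. Comparison by Student t-test.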

[9] = Clearance in Sprague-Dawley rat at 3 mg/kg, iv; format: ADME, organism-based; parameters: dose 3 mg/kg, route intravenous; conditions: in vivo; in short: as §2
[10] = Cmax in Sprague-Dawley rat at 500 mg/kg, po; format: ADME, organism-based; parameters: dose 500 mg/kg, route oral; conditions: in vivo; in short: as §2
[11] = Oral bioavailability in Sprague-Dawley rat; format: ADME, organism-based; conditions: in vivo; in short: as §2
[12] = Apparent permeability from apical to basolateral side of the Caco-2 cell; format: ADME, cell-based; conditions: human
[13] = Volume of distribution in Sprague-Dawley rat at 3 mg/kg, iv; format: ADME, organism-based; parameters: dose 3 mg/kg, route intravenous; conditions: in vivo, read-out: Vdss; in short: as §2
[14] = AUC (0-infinity) in Sprague-Dawley rat at 500 mg/kg, po; format: ADME, organism-based; parameters: time infinity, dose 500 mg/kg, route oral; conditions: plasma; in short: as §2
[15] = AUC (0-infinity) in Sprague-Dawley rat at 3 mg/kg, iv; format: ADME, organism-based; parameters: time infinity, dose 3 mg/kg, route intravenous; conditions: plasma; in short: as §2
Rattus norvegicus [16] = assay: Neuroprotective activity in Sprague-Dawley rat ischemia-reperfusion model measured as cell density in retinal ganglion cell layer at 30 mg/kg, po relative to control; format: functional, organism-based; parameters: dose 30 mg/kg; in short: as §3
[17] = Tmax in Sprague-Dawley rat at 10 mg/kg, po; format: ADME, organism-based; parameters: dose 10 mg/kg, route oral; conditions: in vivo; in short: as §2
Rattus norvegicus [18] = assay: Neuroprotective activity in Sprague-Dawley rat ischemia-reperfusion model measured as cell density in retinal ganglion cell layer at 100 mg/kg, po relative to control; format: functional; in short: as §3
[19] = AUC (0-infinity) in Sprague-Dawley rat at 10 mg/kg, po; format: ADME, organism-based; parameters: time infinity, dose 10 mg/kg, route oral; conditions: plasma; in short: as §2
[20] = Cmax in Sprague-Dawley rat at 10 mg/kg, po; format: ADME, organism-based; parameters: dose 10 mg/kg, route oral; conditions: in vivo; in short: as §2

Row | SMILES | pIC50 [1] | remaining at 0.5 h [2] [%] | solubility [3] [mg/mL] | pIC50 [4] | half-life [7] [min] | clearance [9] [L/h/kg] | bioavailability [11] [%] | Vd [13] [L/kg] | AUC(0-inf) [15] [µM·h] | also measured
1 | CC(C)[C@H](NS(=O)(=O)c1ccc(F)cc1)C(=O)N[C@H]1CCOC1O (stereo partly specified) | 6.06 | 79 | 1.5 (≈ 4160 µM) | 5.59 | – | – | – | – | – | –
2 | CC(C)C[C@@H](C#N)NC(=O)[C@@H](NS(=O)(=O)c1ccc(F)cc1)C(C)C | < 4.00 | – | – | < 4.00 | – | – | – | – | – | –
3 | CC(C)C[C@@H](C=O)NC(=O)[C@@H](NS(=O)(=O)c1ccc(F)cc1)C(C)C | – | 3 | 0.1 (≈ 268 µM) | 7.31 | 42 | 5.34 | 18 | 6.1 | 1.5 | logD [5]: 1.7; Tmax [6]: 60 min; Activity (Rattus norvegicus [8]): Active; Cmax [10]: 9.4 µM; Papp A→B [12]: 26 nm/s; AUC(0-inf) [14]: 45 µM·h

The next lines start with results.

Row | pIC50 [1] | remaining at 0.5 h [2] [%] | solubility [3] [mg/mL] | pIC50 [4] | half-life [7] [min] | clearance [9] [L/h/kg] | bioavailability [11] [%] | Vd [13] [L/kg] | AUC(0-inf) [15] [µM·h] | SMILES | also measured
4 | – | 64 | – | – | – | – | – | – | – | CC(C)C[C@@H](/C=N/NC(=O)CN(C)C)NC(=O)[C@@H](NS(=O)(=O)c1ccc(F)cc1)C(C)C | –
5 | – | 25 | 0.0053 (≈ 11.2 µM) | – | – | – | – | – | – | CCCCNC(=O)C(=O)[C@H](CC(C)C)NC(=O)[C@@H](NS(=O)(=O)c1ccc(F)cc1)C(C)C | –
6 | 7.07 | 100 | – | 6.72 | 114 | 3.3 | 66 | 2.3 | 2.6 | CC(C)C[C@H](NC(=S)Nc1ccccc1)C(=O)N[C@H]1CCOC1O (stereo partly specified) | Activity (Rattus norvegicus [16]): inactive; Tmax [17]: 15 min; Activity (Rattus norvegicus [18]): 6.38; AUC(0-inf) [19]: 5.7 µM·h; Cmax [20]: 5.6 µM

Reference: ChEMBL document CHEMBL1138043, “Exploration of orally available calpain inhibitors 2: peptidyl hemiacetal derivatives” (J Med Chem, 2006)
